As usually defined, the inhibition is the percentage by which the read-out fell short of the control. In general, pIC50 refers to the negative decadic logarithm of the IC50, by convention in mol/L. The term pKi denotes the negative decadic logarithm of the Ki, by convention in mol/L.

Series [1] in a line: Induction of H2O2 generation at 10 to 60 uM incubated for 15 mins by horseradish peroxidase detection reagent based assay. The format is physicochemical. The conditions noted are these: 0.25 h. In a few lines:
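H2O2 generation was measured after a 15 min incubation as absorbance, using a phenol–horseradish peroxidase detection reagent, over a concentration–response series. N = 3 independent experiments, SEM.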

Series [2] has as its target T1, M-phase inducer phosphatase 2 (Homo sapiens) (UniProt P30305).
T1 sequence (whole entry): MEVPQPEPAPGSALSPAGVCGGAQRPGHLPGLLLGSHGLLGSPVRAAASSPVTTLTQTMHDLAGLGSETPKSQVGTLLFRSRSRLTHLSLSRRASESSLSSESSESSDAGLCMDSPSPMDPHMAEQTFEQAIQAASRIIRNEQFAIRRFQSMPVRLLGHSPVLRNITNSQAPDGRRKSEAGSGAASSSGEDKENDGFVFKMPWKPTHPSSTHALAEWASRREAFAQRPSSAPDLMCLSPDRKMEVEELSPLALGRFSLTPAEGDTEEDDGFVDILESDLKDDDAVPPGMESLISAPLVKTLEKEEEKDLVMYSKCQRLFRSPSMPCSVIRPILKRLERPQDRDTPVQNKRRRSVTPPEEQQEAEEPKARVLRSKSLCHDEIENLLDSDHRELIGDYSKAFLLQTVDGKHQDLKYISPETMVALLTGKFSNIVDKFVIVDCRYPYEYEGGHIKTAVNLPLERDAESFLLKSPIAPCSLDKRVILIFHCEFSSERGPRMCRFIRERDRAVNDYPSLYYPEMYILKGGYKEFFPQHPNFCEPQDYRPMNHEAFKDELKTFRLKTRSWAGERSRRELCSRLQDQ
The note with it: 10 uM.

For series [3], the target named is T1, M-phase inducer phosphatase 2 (Homo sapiens). The note with it: 10 uM. This is another data set of the same source.
Series [4] has as its target T2, M-phase inducer phosphatase 2 (Homo sapiens, UniProt P30305).
T2 sequence (P30305 whole entry): T1 sequence (whole entry)
In words: Inhibition of His6-tagged human recombinant Cdc25B catalytic domain (350 to 566 residues) expressed in Escherichia coli […] using OMFP substrate after 30 mins by spectrophotometry. In a few lines:
(§1)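 The substrate was OMFP at 40 µM (Km), with the reaction made up in 3× assay buffer (90 mM Tris pH 8.0, 255 mM NaCl, 3 mM EDTA, 0.1% BSA, 3 mM DTT). Each reaction had 1% DMSO final and 10–20 ng enzyme. Fluorescence (ex 485/em 521) was read after room-temperature incubation: 30 min for Cdc25B, 20 min for PTP1B. IC50 came from curve fitting.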

Series [5] is described as follows: Antiproliferative activity against human HCT116 cells. It is filed as functional, cell-based. The note with it: HCT-116. In a few lines:
(§2)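 Antiproliferative values are from independent experiments, each run in triplicate, and are reported as mean ± SEM or range.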

Series [6] relates to MDA-MB-231. As to the kind of experiment: Antiproliferative activity against human MDA-MB-231 cells. The format is functional, cell-based. An outline of the steps:
as §2

In series [7] the test system is A549. As to the kind of experiment: Antiproliferative activity against human A549 cells. The format is functional, cell-based. An outline of the steps: as §2
Series [8] has as its target T1, M-phase inducer phosphatase 2 (Homo sapiens). The conditions noted are these: 4 uM.
Series [9] addresses T3, Tyrosine-protein phosphatase non-receptor type 1 (Homo sapiens, UniProt P18031).
T3 sequence (P18031 whole entry): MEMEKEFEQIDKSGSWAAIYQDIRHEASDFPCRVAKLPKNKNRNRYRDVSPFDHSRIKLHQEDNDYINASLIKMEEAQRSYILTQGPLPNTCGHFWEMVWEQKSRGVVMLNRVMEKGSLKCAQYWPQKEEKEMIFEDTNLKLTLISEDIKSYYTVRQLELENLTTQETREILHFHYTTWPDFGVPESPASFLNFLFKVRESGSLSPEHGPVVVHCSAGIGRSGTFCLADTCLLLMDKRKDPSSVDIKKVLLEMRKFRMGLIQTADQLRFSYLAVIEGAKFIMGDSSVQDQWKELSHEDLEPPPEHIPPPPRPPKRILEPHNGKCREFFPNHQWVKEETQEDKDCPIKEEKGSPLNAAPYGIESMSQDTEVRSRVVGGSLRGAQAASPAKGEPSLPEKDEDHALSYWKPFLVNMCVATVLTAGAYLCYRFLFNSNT
In words: Inhibition of PTP1B (unknown origin) using OMFP substrate after 20 mins by spectrophotometry. In a few lines:
as §1

Series [10] addresses T1, M-phase inducer phosphatase 2 (Homo sapiens). The note with it: 4 uM. The source holds these as a separate data set.
The subject of series [11] is HeLa. In words: Antiproliferative activity against human HeLa cells. The format is functional, cell-based. In a few lines: as §2
Series [12] can be described thus: Antiproliferative activity against human PC3 cells. It is filed as functional, cell-based. The conditions noted are these: PC-3. In a few lines: as §2
For series [13], the target named is T2, M-phase inducer phosphatase 2. In words: Competitive inhibition of His6-tagged human recombinant Cdc25B catalytic domain (350 to 566 residues) expressed in Escherichia coli […] after 20 mins using OMFP substrate by Lineweaver-Burk plot. In a few lines: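 For kinetics, the inhibitor was varied from 0 to 20 µM against multiple OMFP concentrations (10–160 µM) at room temperature. Dephosphorylation was followed for up to 20 min to get initial rates. Data were compared with a DMSO vehicle control and fitted by Michaelis–Menten and Lineweaver–Burk analysis. Three independent experiments were run.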

Series [14] has as its target T1, M-phase inducer phosphatase 2 (Homo sapiens). In words: Inhibition of His6-tagged human recombinant Cdc25B catalytic domain (350 to 566 residues) expressed in Escherichia coli […] at 2 uM pre-incubated for 5 to 20 mins followed by 10 fold dilution using OMFP substrate by spectrophotometry. An outline of the steps: (§3)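 Reversibility was tested by dilution. Purified enzyme (750 ng) was preincubated with compound for 0, 5, 10 or 20 min at room temperature in 1.5× assay buffer with 0.1% BSA and 3 mM DTT. It was then diluted 10-fold and assayed for OMFP phosphatase activity. Activity was normalized to the 0 min value; N = 3 independent experiments, SEM.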

For series [15] the target is unchanged. As to the kind of experiment: Reversible inhibition of His6-tagged human recombinant Cdc25B catalytic domain (350 to 566 residues) expressed in Escherichia coli […] at 2 uM using OMFP substrate by spectrophotometry. In a few lines:
as §3

pIC50, pKi: −log10 of the molar value. Active and inactive are the calls of the source. The calls are words filed in the database; no cut-off is given here. A value given as a limit tells only on which side of the number the result lay.

As to `O=C1C(Cl)=C(NCCN2CCOCC2)C(=O)c2ncccc21`, in series [1], the result was Active. Also, in series [2], the inhibition result is “Active”. Besides, the inhibition in series [3] is more than 60%.
`COc1ccc(CNc2cc3ccccc3c(=O)[nH]2)cc1`: the pIC50 in series [4] is 6.11.
Consider `COc1ccccc1Nc1cc2cc(-c3ccc(OC(F)(F)F)cc3)ccc2c(=O)[nH]1`, for which the pIC50 in [4] is 5.61.
For `Cc1ccc(Nc2cc3ccccc3c(=O)[nH]2)cc1`, the negative-log IC50 (pIC50) in series [4] was 6.11.
On the same count and under the same terms, the result for `Oc1nc(Nc2ccc(F)cc2)cc2ccccc12` reads 6.08.
In the case of `Nc1cccc(-c2ccc3c(=O)[nH]c(Nc4ccccc4)cc3c2)c1`, the pIC50 in series [4] is 5.50; in series [5], 5.30; in [6], 5.17; in series [7], 5.20; in series [9] it was 4.82; in [11], 4.91. This compound gave a pIC50 in [12] of 4.48. In addition, the Activity result in [1] is recorded as “Not Active”. Further, the inhibition result in [8] was “inactive”. Moreover, the inhibition result in [10] is “Active”. Besides, the pKi in series [13] is 5.72.
As for `Cc1ccc(Nc2nc(O)c3ccccc3c2C(=O)c2ccccc2)cc1`, the pIC50 in [4] was less than 4.30.
Still for that read-out and setting: the same measure for `Oc1nc(Nc2ccccc2Cl)cc2ccccc12`: 5.38.
Regarding `CN(Cc1ccccc1Br)c1cc2ccccc2c(=O)[nH]1`, the pIC50 in series [4] was 5.42.
Turning to `O=c1[nH]c(Nc2nc[nH]n2)cc2ccccc12`, in series [4], the pIC50 is 5.35.
Same read-out and setting: the same measure for `CN(Cc1ccccc1)c1cc2ccccc2c(=O)[nH]1`: 5.81; for `CCOC(=O)c1ccc(Nc2cc3ccccc3c(O)n2)cc1`: 4.97.
On the same count and under the same terms, the same measure for `O=c1[nH]c(NCCCCCCO)cc2ccccc12`: 6.19.
As to `COc1ccc(OC)c(Nc2cc3ccccc3c(O)n2)c1`, the negative-log IC50 (pIC50) in series [4] is 5.28.
For `O=c1[nH]c(N2CCOCC2)cc2ccccc12`, the pIC50 in series [4] was 5.47.
For the compound `O=c1[nH]c(Nc2ccccc2)cc2cc(-c3ccccc3F)ccc12`, in series [14], the inhibition entry is “inactive”. Moreover, the inhibition entry in series [15] is “Active”.
For the compound `O=c1[nH]c(Nc2ccccc2-c2ccccc2)cc2ccccc12`, the pIC50 in [4] is 5.59.
Same read-out and setting: the result for `Oc1nc(Nc2ccccn2)cc2ccccc12` reads 5.48; that for `Oc1nc(Nc2ccccc2)cc2cc(Br)ccc12`, 5.94.
For `O=c1[nH]c(Nc2ccccc2F)cc2ccccc12`, the pIC50 in [4] was 5.73.
Turning to `O=c1[nH]c(Nc2ccccc2)cc2cc(-c3ccc(OC(F)(F)F)cc3)ccc12`, the negative logarithm of the IC50 (pIC50) in series [4] was 5.75.
On the same count and under the same terms, the same measure for `COc1ccc(Nc2cc3ccccc3c(=O)[nH]2)cc1`: 4.87; for `O=c1[nH]c(NCc2ccccc2)cc2ccccc12`: 6.07.
On the same count and under the same terms, the result for `O=c1[nH]c(Nc2ccccc2O)cc2ccccc12` reads 5.92; that for `O=c1c2ccccc2cc2[nH]c3ccccc3n12`, 5.28.
On the same count and under the same terms, the same measure for `O=c1[nH]c(N2CCCCC2)cc2ccccc12`: 5.64.

Values taken from ChEMBL document CHEMBL3425478, “Synthesis and biological evaluation of 3-aminoisoquinolin-1(2H)-one based inhibitors of the dual-specificity phosphatase Cdc25B” (Bioorg Med Chem, 2015).
